From PubChem BioAssay
MC4R ag barr – activates human MC4R beta-arrestin recruitment | 0.98% of 360,000 active | P32245 | U2OS MC4R beta-arrestin complementation, luminescence; percent of melanotan II response, DMSO zero | activation, % at 8.9 µM;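 active = activation above a per-plate cutoff, the mean activation of sample wells on that plate plus 3 SD, cut at about 8% in these data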
Target sequence (P32245 whole entry, looked up): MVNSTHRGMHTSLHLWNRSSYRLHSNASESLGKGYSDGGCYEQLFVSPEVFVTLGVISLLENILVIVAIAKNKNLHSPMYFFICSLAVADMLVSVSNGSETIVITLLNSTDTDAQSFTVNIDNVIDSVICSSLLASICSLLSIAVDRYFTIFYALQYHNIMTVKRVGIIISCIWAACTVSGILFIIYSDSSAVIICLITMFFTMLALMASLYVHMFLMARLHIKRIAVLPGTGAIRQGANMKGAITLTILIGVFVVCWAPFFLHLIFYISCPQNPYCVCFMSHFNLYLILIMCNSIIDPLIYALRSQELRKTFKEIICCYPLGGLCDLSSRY
MC4R antag cAMP – blocks human MC4R cAMP signaling; P32245; MC4R-expressing cells, MTII-stimulated cAMP, LANCE TR-FRET; inhibition, % at 6.5 µM; 0.48% of 360,000 active; AID 540295;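 active = inhibition above its plate's cutoff, the mean of tested wells on that plate plus 3 SD, cut at about 29% in these data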;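 note: 0% = Melanotan II alone and 100% = Melanotan II plus saturating MCL0020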
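Assay system: U2OS cells stably expressing human melanocortin 4 receptor (MC4R) / Dosing: 6.5 µM / Timing: compound 30 min, challenge 1 h, detection 1 h / Measured by: Eu-cAMP/anti-cAMP TR-FRET, emission 671 nm / Replicates: singlicate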
TAG inh – reduces triacylglycerol accumulation in H9c2 cells. 0.66% of 230,000 active. Nile Red lipid (TAG) fluorescence; cells loaded with 200 µM oleic acid. inhibition, % at 12.5 µM. AID 651582;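 active = pattern-corrected inhibition of lipid staining of at least 50% with the nuclear-stain viability signal not falling by more than 50%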;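 note: 0% = DMSO wells and 100% = triacsin C control wells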
GalR3 antag – blocks the human galanin receptor 3. O60755. HEK293 GalR3-CNG cAMP membrane potential fluorescence; galR3 body fused to GalR1 C-terminus. inhibition, % at 3 µM. 0.44% of 360,000 active;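 active = inhibition above the screen-wide average plus 3 SD, cut at about 13% in these data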;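 note: forskolin and galanin both at EC90 stimulate the cells; cAMP rise reported by CNG channel membrane potential dye signal; 0% = forskolin plus galanin with DMSO and 100% = forskolin alone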
Calb FLC – affects C. albicans growth with fluconazole; growth inhibition, % (no concentration beside the values); 0.57% of 300,000 active; C. albicans CaCi-2 + fluconazole, Alamar Blue growth, 48 h;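 active = growth inhibition above about 58% in most replicates, limit read from the data, passing the limit was not always enough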;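 note: all wells also contain fluconazole at 8 µg/ml as a sub-toxic cotreatment; 0% = median of DMSO wells and 100% = median of geldanamycin control wells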
Efflux pump mplx – blocks antifungal efflux pumps in multiplex yeast assay | S. cerevisiae Candida pump triplex, Nile Red efflux | inhibition, % at 10 µM | 0.44% of 330,000 active;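 active = plate passing quality check with inhibition over a set limit, or well fluorescence over plate mean plus 4 SD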;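 note: Nile Red retained in pooled yeast measured as flow cytometry median fluorescence; 0% = buffer negative control and 100% = Enniatin B positive control; higher means more Nile Red kept so more efflux inhibition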
cAMP nonselect – counter-screen for MC4R antagonists: nonselective cAMP signaling inhibitors. shares compounds with MC4R antag cAMP. parental U2OS, forskolin cAMP, LANCE TR-FRET. inhibition, % at 6.5 µM. 26% of 1,600 active. AID 602193;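 active = mean inhibition over triplicates above the low-control well mean plus 3 SD, set per campaign, cut at about 13% in these data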;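 note: signal is single emission at 671 nm which falls as cellular cAMP rises; 0% = forskolin-stimulated wells and 100% = buffer without forskolin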
MC4R cAMP antag – human MC4R cAMP antagonism confirmation; shares compounds with MC4R antag cAMP; MC4R-expressing cells, MTII-stimulated cAMP, TR-FRET; inhibition, % at 6.5 µM; 27% of 1,600 active; AID 602195; in the data active = inhibition above about 29%;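 note: 0% = agonist stimulated wells alone and 100% = agonist stimulated wells plus saturating reference antagonist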
MC4R barr ag – human MC4R beta-arrestin agonism confirmation | activation, % at 8.9 µM | U2OS MC4R beta-arrestin recruitment, luminescence; scaled DMSO 0%, Melanotan II 100% | 31% of 2,400 active | shares compounds with MC4R ag barr | AID 602192;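 active = mean activation across replicates above the hit cutoff set in the earlier primary screen, cut at about 8% in these data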
MOR-DOR barr ag – counter-screen for MC4R agonists: agonists of mu-delta opioid heterodimer | activation, % at 9.2 µM | shares compounds with MC4R ag barr | U2OS PathHunter beta-arrestin, beta-gal luminescence; percent of deltorphin B response, DMSO zero | 5.8% of 2,400 active;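 active = mean activation across replicates exceeds the hit threshold derived in the earlier primary screen, cut at about 18% in these data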;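 note: 100% = deltorphin B at 0.9 µM final and 0% = DMSO alone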
GalR3 antag conf – confirmation of human galanin receptor 3 antagonists | shares compounds with GalR3 antag | AID 652245 | inhibition, % at 3 µM | HEK293 GalR3 CNG cAMP biosensor, membrane potential fluorescence; galR3 fused to GalR1 carboxy tail; challenged with forskolin and galanin at EC90 | 59% of 1,600 active;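 active = inhibition above the primary screen's cutoff, the mean inhibition of all screened compounds plus 3 SD, cut at about 13% in these data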;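 note: 0% = forskolin plus galanin and 100% = forskolin alone with DMSO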
CNG parental – acts as nonspecific agonist in parental HEK-CNG cells | shares compounds with GalR3 antag | HEK293-CNG parental cells, cAMP membrane potential fluorescence; normalised: DMSO wells 0%, forskolin wells 100% | activation, % at 3 µM | 10% of 1,600 active; in the data active = activation above about 1.3%
An asterisk follows results filed as active; / = not tested or not shown. Shown are actives, neighbours in structure and some others; about 2.9% of the full set was active somewhere.

SMILES | MC4R ag barr | MC4R antag cAMP | TAG inh | GalR3 antag | Calb FLC | Efflux pump mplx | cAMP nonselect | MC4R cAMP antag | others
CN1C(=O)C(c2ccccc2)C(=O)N(C)C1=O | 2.1 | 30.3* | -11.2 | 3.1 | -3.3 | 0.0 | -1.0 | 12.4
CC[C@]12CCN(CC3(O)CC3)[C@H](Cc3ccc(O)cc31)C2(C)C | / | / | / | 2.2 | / | / | / | /
O=C(NCCN1CCC2(CC1)C(=O)NCN2c1ccccc1)c1cccc(F)c1 | / | / | / | -6.3 | / | / | / | /
Cc1ccc(OC(=O)N(C)C[C@@H]2OCc3ccccc3-c3c(n(C)c4ccccc34)C(=O)N([C@H](C)CO)C[C@H]2C)cc1 | / | / | / | -6.0 | / | / | / | /
O=C1NCN(c2ccccc2)C12CCN(C(c1ccnc3ccccc13)c1nnnn1Cc1ccccc1)CC2 (centres undefined) | / | / | / | -4.3 | / | / | / | /
Cc1cc2oc(=O)cc(-c3cc4ccccc4o3)c2cc1OC(=O)N(C)C | 16.5* | -6.8 | / | -8.8 | -2.3 | 0.1 | / | / | MC4R barr ag=-0.4;MOR-DOR barr ag=3.4
O=C1NC(=O)C(=Cc2ccc(SC3CCCCC3)o2)C(=O)N1 | -0.5 | 37.7* | 14.9 | 1.4 | -6.0 | -0.1 | 11.4 | 26.4
C=CCn1c(O)c(C(CC)=Nc2cccc(C(=O)O)c2)c(=O)[nH]c1=O | 1.9 | 30.8* | -4.0 | 15.3* | 4.1 | 0.0 | 1.1 | 6.1 | GalR3 antag conf=4.7;CNG parental=0.1
COc1ccc2oc3c(c2c1)NC(=O)CN=C3c1ccccc1 | 1.5 | 31.4* | -13.0 | -6.0 | 8.4 | -0.2 | 3.7 | -7.9
CC(C)CN1Cc2cc(-c3ccccc3)ccc2-n2nncc2C1 | / | / | / | -5.5 | / | / | / | /
CC(C)(C)NCC(O)c1cc(Cl)c(N)c(Cl)c1 (centres undefined) | 0.4 | 6.2 | -8.3 | 23.8* | / | 0.2 | / | / | GalR3 antag conf=30.6*;CNG parental=5.3*
COC(=O)C1=C(c2ccc3ccccc3c2)C[C@@H]2CC[C@H]1N2C | -1.0 | -8.3 | -23.1 | -6.0 | / | 0.0 | / | /
CCOC(=O)c1c(-n2c(C)cc(C=C3C(=O)NC(=O)NC3=O)c2C)sc2c1CCCC2 | 0.9 | 30.0* | / | -4.8 | 21.0 | 0.2 | 2.0 | -10.2
OC1CN2CCC(O)C2C(O)C1O (centres undefined) | / | / | / | -7.2 | / | / | / | /
O=C(O)c1cc(S(=O)(=O)N2CC3CC(C2)c2cccc(=O)n2C3)ccc1F (centres undefined) | / | / | / | -4.0 | / | / | / | /
Oc1ccc2c3c1OC1c4oc5ccccc5c4C[C@@]4(O)[C@@H](C2)N(CC2CC2)CC[C@]314 (some centres undefined) | -0.6 | 6.1 | / | 0.2 | / | -0.1 | / | /
CCCCCCCCCCCCCCCC[N+](C)(C)C | 3.2 | 18.2 | -1.1 | 4.1 | 102.1* | 0.7 | / | /
COc1ccc(CN2Cc3cnnn3-c3ccccc3C2C#N)cc1 (centres undefined) | 0.2 | 32.3* | 35.9 | -5.5 | / | / | 5.2 | 26.6
